# Measured values taken from ChEMBL document CHEMBL4813947, “New dual ATP-competitive inhibitors of bacterial DNA gyrase and topoisomerase IV active against ESKAPE pathogens” (Eur J Med Chem, 2021).
# Legend:
# [1] = tested on: human topoisomerase 2alpha; experiment: Selectivity ratio of IC50 for inhibition of human topoisomerase 2alpha to IC50 for inhibition of Escherichia coli topoisomerase IV; type: toxicity; settings: read-out: Ratio IC50
# [2] = Inhibition of Staphylococcus aureus topoisomerase assessed as reduction in relaxation of supercoiled pNO1 DNA measured after 30 mins by fluorescence assay
# Summary of the method: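 Enzyme run per an earlier-reported procedure; IC50 fitted from seven inhibitor concentrations, mean of three independent measurements.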
# Staphylococcus aureus [3] = experiment: Antibacterial activity against Staphylococcus aureus ATCC 29213 assessed as inhibition of bacterial growth by CLSI protocol based broth microdilution assay; type: functional
# Enterococcus faecalis = experiment: Antibacterial activity against Enterococcus faecalis ATCC 29212 assessed as inhibition of bacterial growth by CLSI protocol based broth microdilution assay; type: functional
# Acinetobacter baumannii [4] = experiment: Antibacterial activity against Acinetobacter baumannii ATCC 17978 assessed as inhibition of bacterial growth by CLSI protocol based broth microdilution assay; type: functional
# Pseudomonas aeruginosa [5] = experiment: Antibacterial activity against Pseudomonas aeruginosa ATCC 27853 assessed as inhibition of bacterial growth by CLSI protocol based broth microdilution assay; type: functional
# Klebsiella pneumoniae = experiment: Antibacterial activity against Klebsiella pneumoniae ATCC 10031 assessed as inhibition of bacterial growth by CLSI protocol based broth microdilution assay; type: functional
# Escherichia coli [6] = experiment: Antibacterial activity against Escherichia coli ATCC 25922 assessed as inhibition of bacterial growth by CLSI protocol based broth microdilution assay; type: functional
# Staphylococcus aureus [7] = experiment: Antibacterial activity against methicillin-resistant wild type Staphylococcus aureus ATCC 43300 assessed as inhibition of bacterial growth by CLSI protocol based broth microdilution assay; type: functional
# Summary of the method: (§1)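 Minimum inhibitory concentration by standard serial broth microdilution following CLSI guidelines. Medium was MHBII broth (22 g/L powder: beef extract, casein acid hydrolysate, starch), with MHBII agar (14 g agar per L broth). Where noted, assayed without and with efflux pump substrate phenylalanine-arginine β-naphthylamide (PAβN).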
# Staphylococcus aureus [8] = experiment: Antibacterial activity against methicillin-resistant Staphylococcus aureus ATCC 43300 harboring GyrB T173A mutant assessed as inhibition of bacterial growth by CLSI protocol based broth microdilution assay; type: functional; summary of the method: as §1
# Staphylococcus aureus [9] = experiment: Antibacterial activity against vancomycin-resistant Staphylococcus aureus ATCC 700699 harboring GyrB R144I mutant assessed as inhibition of bacterial growth by CLSI protocol based broth microdilution assay; type: functional; summary of the method: as §1
# Staphylococcus aureus [10] = experiment: Antibacterial activity against vancomycin-resistant Staphylococcus aureus ATCC 700699 harboring GyrB […] mutant assessed as inhibition of bacterial growth by CLSI protocol based broth microdilution assay; type: functional; summary of the method: as §1
# Staphylococcus aureus [11] = experiment: Antibacterial activity against vancomycin-resistant wild type Staphylococcus aureus ATCC 700699 assessed as inhibition of bacterial growth by CLSI protocol based broth microdilution assay; type: functional; summary of the method: as §1
# Escherichia coli [12] = experiment: Antibacterial activity against wild type Escherichia coli MG1655 assessed as inhibition of bacterial growth by CLSI protocol based broth microdilution assay; type: functional; summary of the method: as §1
# Escherichia coli [13] = experiment: Antibacterial activity against Escherichia coli MG1655 in presence of efflux pump inhibitor PAbetaN assessed as inhibition of bacterial growth by CLSI protocol based broth microdilution assay; type: functional
# Acinetobacter baumannii [14] = experiment: Antibacterial activity against clinical isolate ciprofloxacin resistance Acinetobacter baumannii ATCC BAA-1605 assessed as inhibition of bacterial growth by CLSI protocol based broth microdilution assay; type: functional; summary of the method: as §1
# Escherichia coli [15] = experiment: Antibacterial activity against Escherichia coli 20204 assessed as inhibition of bacterial growth by CLSI protocol based broth microdilution assay; type: functional
# Escherichia coli [16] = experiment: Antibacterial activity against clinical isolate ciprofloxacin resistance Escherichia coli 31995 assessed as inhibition of bacterial growth by CLSI protocol based broth microdilution assay; type: functional; summary of the method: as §1
# Escherichia coli [17] = experiment: Antibacterial activity against clinical isolate ciprofloxacin resistance Escherichia coli 31859 assessed as inhibition of bacterial growth by CLSI protocol based broth microdilution assay; type: functional; summary of the method: as §1
# Pseudomonas aeruginosa [18] = experiment: Antibacterial activity against Pseudomonas aeruginosa 19488 assessed as inhibition of bacterial growth by CLSI protocol based broth microdilution assay; type: functional
# Staphylococcus aureus [19] = experiment: Ratio of MIC for vancomycin-resistant Staphylococcus aureus ATCC 700699 harboring GyrB R144I mutant to MIC for vancomycin-resistant wild type Staphylococcus aureus ATCC 700699; type: functional
# Staphylococcus aureus [20] = experiment: Ratio of MIC for vancomycin-resistant Staphylococcus aureus ATCC 700699 harboring GyrB […] mutant to MIC for vancomycin-resistant wild type Staphylococcus aureus ATCC 700699; type: functional
# [21] = tested on: human topoisomerase 2alpha; experiment: Selectivity ratio of IC50 for inhibition of human topoisomerase 2alpha to IC50 for inhibition of Staphylococcus aureus DNA gyrase; type: toxicity; settings: read-out: Ratio IC50
# Escherichia coli [22] = experiment: Ratio of MIC for Escherichia coli MG1655 harboring GyrB R136C mutant in presence of efflux pump inhibitor PAbetaN to MIC for wild type Escherichia coli MG1655 in presence of efflux pump inhibitor PAbetaN; type: functional
# [23] = tested on: human topoisomerase 2alpha; experiment: Selectivity ratio of IC50 for inhibition of human topoisomerase 2alpha to IC50 for inhibition of Escherichia coli DNA gyrase; type: toxicity; settings: read-out: Ratio IC50
# [24] = tested on: human topoisomerase 2alpha; experiment: Selectivity ratio of IC50 for inhibition of human topoisomerase 2alpha to IC50 for inhibition of Staphylococcus aureus topoisomerase IV; type: toxicity; settings: read-out: Ratio IC50
# MCF7 = experiment: Cytotoxicity against human MCF-7 cells upto 100 uM by lactate dehydrogenase assay; type: cell-based
# Summary of the method: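 HepG2 or MCF-7 cells grown in EMEM with 2 mM L-glutamine, penicillin/streptomycin, 10% FBS at 37 °C, 5% CO2; LDH release kit per manufacturer, test concentrations up to 100 µM.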
# [25] = Ratio of genotoxicity in CHO-K1 cells by invitro micronucleus test to MIC for Enterococcus faecalis ATCC 29212; type: toxicity, cell-based; settings: hamster
# [26] = Ratio of genotoxicity in CHO-K1 cells by invitro micronucleus test to MIC for methicillin-resistant wild type Staphylococcus aureus ATCC 43300; type: toxicity, cell-based; settings: hamster
# [27] = Ratio of genotoxicity in CHO-K1 cells in presence of rat liver S9 fraction by invitro micronucleus test to MIC for Enterococcus faecalis ATCC 29212; type: toxicity, cell-based; settings: CHO-K1 cells with rat liver S9 fraction
# [28] = Ratio of genotoxicity in CHO-K1 cells in presence of rat liver S9 fraction by invitro micronucleus test to MIC for methicillin-resistant wild type Staphylococcus aureus ATCC 43300; type: toxicity, cell-based; settings: CHO-K1 cells with rat liver S9 fraction
# [29] = Genotoxicity in CHO-K1 cells upto 16 uM by invitro micronucleus test; type: cell-based, Cricetulus griseus; settings: chinese hamster
# [30] = Genotoxicity in CHO-K1 cells upto 62 uM by in presence of rat liver S9 fraction invitro micronucleus test; type: subcellular, Cricetulus griseus; settings: chinese hamster
# [31] = Drug metabolism in rat liver S9 fraction assessed as hydroxylated benzothiazole ring metabolite; type: ADME, subcellular
# [32] = Drug metabolism in rat liver S9 fraction assessed as direct glucuronide conjugate; type: ADME, subcellular
# DNA gyrase [33] = target: DNA gyrase (Escherichia coli, UniProt P0AES4+P0AES6); experiment: Inhibition of Escherichia coli DNA gyrase assessed as reduction in supercoiling of relaxed pNO1 DNA measured after 30 mins by fluorescence assay
# DNA gyrase [34] = target: DNA gyrase (Staphylococcus aureus, UniProt P0A0K8+P20831); experiment: Inhibition of Staphylococcus aureus DNA gyrase assessed reduction in supercoiling of relaxed pNO1 DNA measured after 30 mins by fluorescence assay
smiles,measurement,setting,value
Cc1[nH]c(C(=O)Nc2nc3c(OCc4ccsc4)cc(C(=O)O)cc3s2)c(Cl)c1Cl,selectivity ratio,[1],13
same,IC50,[2],84 nM
same,MIC,Staphylococcus aureus [3],0.25 µg/mL
same,MIC,Enterococcus faecalis,0.0156 µg/mL
same,MIC,Acinetobacter baumannii [4],1 µg/mL
same,MIC,Pseudomonas aeruginosa [5],2 µg/mL
same,MIC,Klebsiella pneumoniae,2 µg/mL
same,MIC,Escherichia coli [6],4 µg/mL
same,MIC,Staphylococcus aureus [7],0.0625 µg/mL
same,MIC,Staphylococcus aureus [8],0.125 µg/mL
same,MIC,Staphylococcus aureus [9],0.0625 µg/mL
same,MIC,Staphylococcus aureus [10],0.0625 µg/mL
same,MIC,Staphylococcus aureus [11],0.0313 µg/mL
same,MIC,Escherichia coli [12],> 64 µg/mL
same,MIC,Escherichia coli [13],0.125 µg/mL
same,MIC,Acinetobacter baumannii [14],0.5 µg/mL
same,MIC,Escherichia coli [15],1 µg/mL
same,MIC,Escherichia coli [16],2 µg/mL
same,MIC,Escherichia coli [17],2 µg/mL
same,MIC,Pseudomonas aeruginosa [18],16 µg/mL
same,Ratio,Staphylococcus aureus [19],2
same,Ratio,Staphylococcus aureus [20],2
same,selectivity ratio,[21],450
same,Ratio,Escherichia coli [22],8
same,selectivity ratio,[23],450
same,selectivity ratio,[24],54
same,Activity,MCF7,Non-Toxic
same,selectivity ratio,[25],495
same,selectivity ratio,[26],123
same,selectivity ratio,[27],1920
same,selectivity ratio,[28],478
same,Activity,[29],Non-Toxic
same,Activity,[30],Non-Toxic
same,Drug metabolism,[31],Metabolite_Detected
same,Drug metabolism,[32],Metabolite_Detected
same,IC50,DNA gyrase [33],< 10 nM
same,IC50,DNA gyrase [34],< 10 nM
